Published values from different studies.
Protocols differ between the studies behind these lines.
Target: Mitogen-activated protein kinase kinase kinase kinase 1 (MAP4K1, Homo sapiens, UniProt Q92918)

COc1cnc(Nc2cccc(S(N)(=O)=O)c2)nc1N1CCN(c2ccccc2)C(=O)C1 — remaining binding (binding; competition with immobilised ligand; 1 µM): 87%
O=C(NCC1CCOCC1)c1n[nH]cc1NC(=O)c1c(F)cccc1F — remaining binding (binding; competition with immobilised ligand; 1 µM): 71%
CN(C(=O)c1ccccc1)c1cc(N(C)c2ccc3c(c2)CCc2ccc(C(=O)NCCN4CCOCC4)cc2C3=O)ccc1F — remaining binding (cell-free assay; competition with immobilised ligand; 1 µM): 99%
C[C@@H]1CCN(c2nccc(-c3cnn4ncccc34)n2)C1 — remaining binding (binding; 1 µM): 100%
C[C@@H](c1ccc(-n2cnc3c(N)ncnc32)cc1)N1CCc2nn(C)c(Cc3ccccc3)c2C1=O — remaining binding (binding; competition with immobilised ligand; 0.1 µM): 100%
O=C(NCCCN1CCOCC1)c1ccc(Nc2ncc(Cl)c(-c3ccc(Cl)s3)n2)cc1 — remaining binding (binding; competition with immobilised ligand; 1 µM): 17%
CO[C@H]1CC[C@H](CNc2ccc(S(=O)(=O)NC(=O)c3ccc(N4CCN(CC5=C(c6ccc(Cl)cc6)CC(C)(C)CC5)CC4)cc3Oc3cnc4[nH]ccc4c3)cc2[N+](=O)[O-])CC1 — remaining binding (cell-free assay; competition with immobilised ligand; 1 µM): 69%
COc1ncc2cc3ccccc3nc2c1C#N — remaining binding (cell-free assay; competition with immobilised ligand; 5 µM): 89%
Cc1cc(-n2nc(Cc3cc(F)cc(C(F)(F)F)c3)nc2C)ccc1C(N)=O — remaining binding (cell-free assay; competition with immobilised ligand; 1 µM): 100%
C=CC(=O)N1CCC(C(=O)NCC(=O)N2CCN(c3nc(-c4cnc(N)nc4C(F)F)nc(N4CCOCC4)n3)CC2)CC1 — remaining binding (binding; competition with immobilised ligand; 1 µM): 100%
F[C@@H]1CCN(c2nccc(-c3cnn4ncccc34)n2)C1 — remaining binding (binding; 1 µM): 100%
O=C(c1ccc(Nc2nccc(-c3cc4ccccc4s3)n2)cc1)N1CCC(N2CCCC2)CC1 — remaining binding (binding; competition with immobilised ligand; 1 µM): 84%
Cc1cnn2ncc(-c3ccnc(N(C)C)n3)c2c1 — remaining binding (binding; 1 µM): 99%
CCOCCn1cc(C(=O)Nc2ccc(-n3nc(-c4cccnc4)cc3C(F)(F)F)cn2)ccc1=O — remaining binding (cell-free assay; competition with immobilised ligand; 1 µM): 81%
c1cnn2ncc(-c3ccnc(N4CCC45COC5)n3)c2c1 — remaining binding (binding; 1 µM): 100%
N#Cc1ccc(Nc2ccc3[nH]c(=O)[nH]c3c2)c(Cl)c1 — remaining binding (cell-free assay; competition with immobilised ligand; 1 µM): 100%
N[C@@H]1CCN(c2nccc(-c3cnn4ncccc34)n2)C1 — remaining binding (binding; 1 µM): 100%
Cc1c(NC(=O)c2cc(C(N)=O)nc3cc(F)ccc23)c(C(F)(F)F)nn1Cc1ccc(C#N)cc1 — remaining binding (cell-free assay; competition with immobilised ligand; 1 µM): 100%
CN(CCCC(F)(F)F)c1nccc(-c2cnn3ncccc23)n1 — remaining binding (binding; 1 µM): 95%
Nc1ncc2c(n1)-c1c([nH]c3ccc(C#CC4CC4)cc13)CCCC2 — remaining binding (binding; competition with immobilised ligand; 1 µM): 100%
CN(C)c1ncc(F)c(-c2cnn3ncccc23)n1 — remaining binding (binding; 1 µM): 100%
O=C(c1ccc(Nc2ncc(Cl)c(-c3cc4ccccc4s3)n2)cc1)N1CCC(N2CCCC2)CC1 — remaining binding (binding; competition with immobilised ligand; 1 µM): 26%
